# Hits are enriched below; roughly 2.2% of the tested compounds scored in any of these assays.
# CDK5 p35 inh = blocks human CDK5/p35 kinase activity | AID 488839 | inhibition, % at 10 µM | Q00535+Q15078 | 330,000 tested, 0.01% active | Recombinant CDK5/p35, ADP-Glo luminescence, 60 min;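 active means highest replicate inhibition of at least 50% and at least 75% of replicates reaching 50%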;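 further: plate controls were DMSO neutral control for no effect and GW8510 at 10 µM for full effect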
# Target sequence (Q00535 whole entry, looked up): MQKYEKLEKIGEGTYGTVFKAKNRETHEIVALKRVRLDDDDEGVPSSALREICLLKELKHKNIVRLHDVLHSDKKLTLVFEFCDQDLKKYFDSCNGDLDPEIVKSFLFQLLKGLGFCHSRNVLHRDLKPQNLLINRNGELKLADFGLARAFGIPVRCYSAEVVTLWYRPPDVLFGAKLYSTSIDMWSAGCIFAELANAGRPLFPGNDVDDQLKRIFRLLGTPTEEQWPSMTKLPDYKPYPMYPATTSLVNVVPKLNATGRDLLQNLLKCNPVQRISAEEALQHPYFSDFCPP
# Target sequence (Q15078 whole entry, looked up): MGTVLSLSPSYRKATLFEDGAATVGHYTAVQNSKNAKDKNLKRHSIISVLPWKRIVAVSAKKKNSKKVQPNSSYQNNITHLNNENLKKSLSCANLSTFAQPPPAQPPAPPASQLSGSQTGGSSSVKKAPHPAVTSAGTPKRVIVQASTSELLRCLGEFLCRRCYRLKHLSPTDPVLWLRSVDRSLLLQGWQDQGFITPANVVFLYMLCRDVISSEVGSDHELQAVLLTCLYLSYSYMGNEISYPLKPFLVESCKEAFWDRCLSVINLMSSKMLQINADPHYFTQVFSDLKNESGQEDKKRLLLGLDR
# Dyrk1A ADPGlo = Dyrk1A (rat) kinase inhibition. inhibition, % at 12.5 µM. AID 504441. 310,000 tested, 0.43% active. Q63470. ADP-Glo luminescence, NFATc1 peptide; in the data active means inhibition above about 50%;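 further: plate controls were vehicle with enzyme for no effect and no enzyme for full effect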
# CAL PDZ FP-1 = blocks peptide binding to human CAL PDZ domain; Q9HD26; purified CAL PDZ, TMR-peptide fluorescence polarization, 1 h; inhibition, % at 20 µM; 330,000 tested, 0.02% active; AID 504414;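 active means highest replicate inhibition of at least 40%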;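 further: plate controls were DMSO neutral control wells for no effect and unlabeled competitor peptide control wells for full effect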
#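 Assay system – tagged CAL PDZ protein CerCALP, purified · Timing – 1 h at RT · Compound – single point, 20 µM · Measured by – fluorescence polarization from S- and P-plane intensities, G-factor corrected · Evaluation – inhibition from polarization loss · Probe or stimulus – TMR reporter peptide T*-PRC34 · Buffer or medium – pH 7.4 phosphate-saline buffer, reducing agent, detergent, IgG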
# CAL PDZ FP-2 = blocks peptide binding to the human CAL PDZ domain. Q9HD26. purified CAL PDZ, TMR-peptide fluorescence polarization, 1 h. inhibition, % at 24.9 µM. 300,000 tested, 0.92% active. AID 602252;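 active means mean inhibition of at least 30% with at least half of replicates also reaching 30%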;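 further: 0% = DMSO neutral control and 100% = excess unlabeled competitor peptide PRC23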
# dFosB act-1 = enhances mouse delta FosB homodimer DNA binding | purified delta FosB, TAMRA-CDK5 oligo fluorescence polarization; percent of positive-control signal above neutral wells | P13346 | activation, % at 25 µM | 340,000 tested, 0.99% active | AID 493131;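 active means mean activation above about 17%, with every replicate also reaching it, limit read from the data, passing the limit was not always enough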
# Rtt109 Vps75 = C. albicans Rtt109 histone acetyltransferase inhibition; Q5AAJ8; 330,000 tested, 0.16% active; inhibition, % at 34.9 µM; purified Rtt109/Vps75, ThioGlo CoA-SH fluorescence, 4 h;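 active means inhibition of at least 50% in every replicate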
# dFosB act-2 = delta FosB (mouse) homodimer activation | 2,400 tested, under 10 active | AID 588690 | activation, % at 24.9 µM | shares compounds with dFosB act-1 | purified delta FosB, TAMRA-CDK5 oligo fluorescence polarization; normalised: neutral wells 0, positive control 100;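 active means highest replicate activation at or above 34% and every replicate reaching that threshold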;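 further: higher polarization means more probe DNA bound by delta FosB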
# * marks the source's active call; other numbers are inactive results; u = inconclusive; x = not tested or not shown.
SMILES,CDK5 p35 inh,Dyrk1A ADPGlo,CAL PDZ FP-1,CAL PDZ FP-2,dFosB act-1,Rtt109 Vps75,dFosB act-2
CC(OC(=O)c1ccc(NS(=O)(=O)c2ccc3[nH]c(=O)[nH]c3c2)cc1)C(=O)Nc1ccc(Cl)cc1 (stereo not given),0,2,-1,7,22*,20,7
O=C(Nc1ccc(Cl)cc1)c1cnc(-c2ccccc2)nc1-c1ccccc1,-1,-8,-1,2,22*,29,1
Cc1ccc(CSc2nnc(NC(=O)Cn3cnc4ccccc4c3=O)s2)cc1,0,1,0,-5,31*,x,-4
Cc1ccc(COc2cccc(/C=N/NC(=O)c3nnn(-c4nonc4N)c3C)c2)cc1,1,-4,1,-1,53*,21,0
CCN(CC)S(=O)(=O)c1ccc(OC)c(NC(=O)c2cccs2)c1,1,11,-1,x,-3,-11,x
O=C(Nc1ccc2c(c1)OCCO2)C1CCCN1C(=O)Nc1ccc(F)cc1 (stereo not given),0,-4,0,0,-2,-3,x
COc1ccc(-c2cc3c(=O)n(CC(=O)NCc4ccc(F)cc4)ncn3n2)cc1,1,0,-1,50*,101*,-5,u
COc1ccc(C(=O)CSc2nc3ccc([N+](=O)[O-])cc3[nH]2)cc1,0,-1,-2,-4,14,2,x
Cc1cc(CNC(=O)c2ccc3oc(C(C)C)nc3c2)nn1C,0,4,-2,-7,-8,12,x
O=C(Cn1cnc2sc(-c3ccccc3)cc2c1=O)NCCc1ccccc1,0,1,-1,1,53*,-19,2
Cc1ccc(SCc2c(C(=O)N/N=C/c3ccoc3)nnn2-c2nonc2N)cc1,-1,0,-2,-3,-14,8,x
O=C(NCCNC(=O)c1cc(OCC(F)(F)F)ccc1OCC(F)(F)F)Nc1ccc(OC(F)(F)F)cc1,0,3,0,1,38*,5,-4
Cc1ccc2c(C)c(C(=O)Nc3ccc(S(N)(=O)=O)cc3)oc2c1C,-2,7,0,-3,48*,4,5
O=C(N/N=C/c1cccnc1)c1cc2c(ccc3ccccc32)o1,0,13,-4,-1,32*,2,-2
Cc1ccc(NC2CCCN(C(=O)c3ccc(F)cc3)C2)cc1C (stereo not given),0,-3,1,13,-2,11,x
CC(=O)Nc1cccc(C(=O)N/N=C/c2ccc(F)cc2)c1,2,3,-2,-4,-3,2,x
CCc1cc(=O)oc2cc(C)cc(OC(C)C(=O)NCCCn3ccnc3)c12 (stereo not given),1,-2,0,5,-9,-1,x
CCOc1ccc(NC(=O)NNC(=O)c2cc3ccccc3cc2O)cc1,1,-2,-1,0,39*,-3,0
CCN(CC)C(=O)c1nc[nH]c1C(=O)O[C@@H](C)c1ccccc1,-2,3,1,-1,1,-3,x
O=C(NCc1ccc(F)cc1)C1CCCN(c2nc3ccsc3c(=O)s2)C1 (stereo not given),0,16,0,x,75*,-16,-8
Nc1ccc(S(=O)(=O)Nc2nccc(/C=C/c3ccc(Cl)cc3Cl)n2)cc1,-4,-8,-2,-3,40*,-2,-4
CC(C)c1ccc(S(=O)(=O)N2CCC(C(=O)N3CCN(c4cccc(Cl)c4)CC3)CC2)cc1,-1,-3,1,0,-10,-2,x
COc1ccc(-n2cc(-c3ccc(C)cc3)[n+]3c2SCC3)cc1,0,-2,-1,3,-5,5,x
Cc1ccc(S(=O)(=O)c2c(C)cc(C)nc2N2CCCC2)cc1,1,4,-3,-2,-8,3,x
CO/N=C/C(C#N)=C/c1cc(C(=O)c2ccc(F)cc2)cn1C,1,5,-1,x,50*,-6,3
COc1ccccc1NC(=O)c1csc2c1CCC(C)C2 (stereo not given),2,1,-3,-4,-10,3,x
O=C(Cc1ccccc1)Nc1nnc(-c2cccc([N+](=O)[O-])c2)s1,1,-3,0,-5,-6,-3,x
